# This is a sample that favours compounds with a hit; in the whole collection about 3.2% have one here.
# DAX1 inh-1 – inhibits human nuclear receptor DAX1 | HEK293 Gal4-DAX1 luciferase reporter, luminescence | inhibition, % at 6.75 µM | hit rate 0.99% among 340,000;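 active = inhibition above the mean over all tested compounds plus 3 SD, cut at about 4.2% in these data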;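 note: 0% = DAX1-transfected cells with DMSO and 100% = empty-vector control cells with DMSO; inhibition shows as a rise in luminescence from relieved DAX1 repression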
# JMJD2C inh – inhibitors of human GASC-1 (JMJD2C) demethylase; inhibition, % at 2.35 µM; GST-JMJD2C(1-420) H3K9me3 demethylation, DELFIA europium; AID 2099; Q9H3R0; hit rate 0.069% among 330,000;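 active = more than half of a compound's replicate wells show inhibition beyond 50%, single wells judged on their own value; inconclusive = some, but no more than half, of replicates pass 50% inhibition; inactive = no replicate passes 50% inhibition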;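 note: signal counts dimethyl H3K9 product captured on neutravidin plate; 0% = median of DMSO wells and 100% = 0.3 times that DMSO median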
# Target sequence (Q9H3R0 1-420 limits assumed): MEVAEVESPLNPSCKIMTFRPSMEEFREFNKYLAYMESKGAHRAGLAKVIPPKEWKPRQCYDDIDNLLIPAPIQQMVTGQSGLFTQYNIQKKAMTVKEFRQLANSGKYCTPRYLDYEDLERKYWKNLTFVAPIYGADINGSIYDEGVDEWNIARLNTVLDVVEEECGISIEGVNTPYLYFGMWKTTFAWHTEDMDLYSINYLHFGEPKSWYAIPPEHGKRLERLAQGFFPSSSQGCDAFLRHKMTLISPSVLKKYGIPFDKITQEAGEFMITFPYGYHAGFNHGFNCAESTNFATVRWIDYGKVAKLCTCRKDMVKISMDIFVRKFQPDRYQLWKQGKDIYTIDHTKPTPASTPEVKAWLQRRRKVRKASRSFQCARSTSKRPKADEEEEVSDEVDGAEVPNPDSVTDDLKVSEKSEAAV
# NR2E3 ag-1 – NR2E3 (human) agonism | Q9Y5X4 | GST-NR2E3/biotin-RetCOR TR-FRET, 1536-well | inhibition of corepressor binding, % at 4.78 µM | hit rate 0.12% among 320,000;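 active = percent inhibition above the cutoff of mean plus 3 SD of all tested compounds, set per screening campaign, cut at about 20% in these data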;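 note: 0% = DMSO wells and 100% = biotin wells as full block of FRET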
#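 Test system: GST-NR2E3 and biotin-RetCOR proteins | Quantity: 1.35 nM GST-tagged NR2E3 final | Medium: Tris pH 7.5 | Also added: 7 nM biotin-RetCOR | Dosing: Compound at 4.8 µM, single dose | Timing: 5 h at 4 °C | Detection: Time-resolved FRET | Read-out basis: Percent inhibition | Benchmarks: Biotin wells as high control, 0.6% DMSO wells as low control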
# NR2E3 ag-2 – human photoreceptor-specific nuclear receptor agonism | Q9Y5X4 | CHO-S Gal4-NCOR/VP16-NR2E3 two-hybrid, luciferase | inhibition of corepressor binding, % at 3.98 µM | hit rate 0.35% among 360,000;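 active = inhibition above the mean of all tested compounds plus 3 SD, cut at about 70% in these data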;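 note: 0% = DMSO with NR2E3 transfected cells and 100% = cells lacking NR2E3 construct; higher means lower luciferase signal from less NR2E3 corepressor binding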
# SMARCA2 act – SMARCA2 function activation, primary screen; MG213 cells, MMTV-luciferase reporter, dexamethasone, overnight; activation, % at 9.1 µM; hit rate 1% among 370,000; in the data active = activation above about 7.8%;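 note: 0% = vehicle wells and 100% = reference activator wells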
# DAX1 inh-2 – inhibitors of DAX1 repression of SF-1 activated StAR promoter; inhibition, % at 6.8 µM; HEK293T StAR-luciferase reporter, SF-1/DAX-1 repression relief; hit rate 1.1% among 370,000;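 active = inhibition above the mean over all tested compounds plus 3 SD, cut at about 3.6% in these data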;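 note: 0% = DAX-1 cells with DMSO and 100% = cells lacking DAX-1 with DMSO; higher inhibition means more luminescence from relief of DAX-1 repression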
# The depositor's hits bear a star; ? = inconclusive; . = not tested or not shown.
SMILES,DAX1 inh-1,JMJD2C inh,NR2E3 ag-1,NR2E3 ag-2,SMARCA2 act,DAX1 inh-2
CC(=Nc1ccccc1N)c1c(O)n(C)c(=O)n(C)c1=O,4.5*,4,1,-88,3,0
O=C(NC(Cc1ccccc1)P(=O)(O)Oc1ccccc1)OCc1ccccc1 (stereo unspecified),.,.,.,.,0,0
COc1ccc2cc(C(=O)C3CCCN(C4CCOCC4)C3)ccc2c1 (stereo unspecified),1,5,1,17,1,4.4*
CC(=O)N1c2ccccc2C(c2ccccc2)=NCC1C(=O)NCc1ccccc1 (stereo unspecified),.,.,.,.,-2,0
CCn1c(=O)cc(OCC(=O)N2CCC3(CC2)OCCO3)c2ccccc21,4.4*,1,2,-6,3,1
Cc1cc(N=Nc2ccccc2C)ccc1N,6.0*,-3,-1,.,4,2
C[C@]12CC[C@H](O)C[C@H]1CC[C@@H]1[C@@H]2CC[C@]2(C)C(=O)CC[C@@H]12,4.3*,.,.,-32,-3,1
Cc1ccc(/C=C2\C(=O)NC(=S)N(c3ccc(F)cc3)C2=O)s1,0,25,4,-78,7,4.0*
COP(=O)(C(=O)Nc1ccccc1)C(CC(C)C)NC(=O)OCc1ccccc1 (stereo unspecified),.,.,.,.,1,-1
N#CC1=C(N)Oc2c(c(=O)sc3ccccc23)C1c1cccnc1 (stereo unspecified),-1,-24,0,-32,1,4.1*
O=c1[nH]cc(N(CCCl)CCCl)c(=O)[nH]1,.,.,.,.,-7,1
CCOC(=O)[C@]12Cc3cc(C)ccc3[C@H]1N(C(C)C)C(=O)c1ccccc12,.,.,.,-4,-4,4.2*
O=C(CN1C(=O)CN=C(c2ccccc2)c2cc(Cl)ccc21)NC1CCCCC1,.,.,.,.,-8,0
COc1cc2c(cc1OC)C13CCN4CC5=CCOC(CC(=O)O)C(C5CC41)C3N2 (stereo unspecified),5.7*,.,.,-1,-1,0
N#CC1=C(N)Oc2c(c(=O)oc3ccccc23)C1c1ccncc1 (stereo unspecified),0,.,4,-7,6,-1
CN(C)C(=O)OCc1n(C)cc[n+]1C,2,-2,1,8,-2,0
Cn1c(=O)cc(OCC(=O)N2CCN(C3CCCCC3)CC2)c2ccccc21,0,-3,-1,3,-3,3
CCN(CC)P(c1n(C)cc[n+]1C)N(CC)CC,6.2*,-6,3,1,0,0
O=c1c([N+](=O)[O-])cn(O)cc1[N+](=O)[O-],4.4*,.,.,-15,-1,-1
CSc1nc(Cl)c(Br)c(N2CC2)n1,4.6*,.,.,-35,-8,1
CN(C)c1ccc([N+](=O)[O-])c([N+](=O)[O-])c1,4.4*,.,.,3,-2,0
S=C=Nc1cccc(C2(N3CCCCC3)CCCCC2)c1,-1,.,0,-12,11*,0
CCN1/C(=C\C=C\C2=[N+](CC)c3ccccc3C2(C)C)C(C)(C)c2ccccc21,-5,-13,7,104*,.,.
CCCCn1c(O)c(/C=C2/C=CC=N2)c(=O)[nH]c1=O,5.4*,-1,4,7,-2,0
CCC(NC(=O)OCc1ccccc1)P(=O)(Oc1ccccc1)Oc1ccccc1 (stereo unspecified),.,.,.,.,-1,-1
SMILES,DAX1 inh-1,JMJD2C inh,NR2E3 ag-1,NR2E3 ag-2,SMARCA2 act,DAX1 inh-2
C=CCn1c(O)c(/C=C2/C=CC=N2)c(=O)[nH]c1=O,1,0,1,-4,0,1
c1cncc(-c2ccc3n2Cc2cnnn2-c2ccccc2-3)c1,.,.,.,.,-3,-1
CCOC(=O)[C@]12Cc3ccccc3[C@H]1N(C)C(=O)c1cc(OC)ccc12,.,.,.,-1,-3,3.7*
N=c1c2c(-c3ccccc3)c(-c3ccccc3)n(Cc3ccccc3)c2ncn1C1CCC(O)CC1 (stereo unspecified),.,.,.,.,3,-2
CCC(=Nc1cccc(C(F)(F)F)c1)c1c(O)n(C)c(=O)n(C)c1=O,4.5*,?,-2,-30,-3,0
CCOC(=O)[C@]12Cc3cc(C)ccc3[C@H]1N(Cc1ccccc1)C(=O)c1ccccc12,-1,.,.,17,-1,0
CN1c2ccc(Br)cc2[C@H]2NCC[C@H]2[C@H]1CO,.,.,.,.,-1,-1
O=C(c1ccc(N2CCCCC2)c([N+](=O)[O-])c1)N1CCC2(CC1)OCCO2,5.1*,3,0,-3,-2,-1
CC(=O)OC1CC(OC2C(O)CC(OC3C(O)CC(OC4CCC5(C)C(CCC6C5CCC5(C)C(C7=CC(=O)OC7)CCC65O)C4)OC3C)OC2C)OC(C)C1OC1OC(CO)C(O)C(O)C1O (stereo unspecified),-6,.,.,-9,-11,-10
CC(=O)OC1CC[C@]2(C#N)[C@H]3CC[C@]4(C)[C@H](C5C=CC(=O)O5)CCC4(O)C3CCC2(O)C1 (stereo partly specified),-2,9,0,-10,7.8*,3
C[C@]12CCC3[C@@H](CC[C@H]4C[C@@H](O)CC[C@]34C)C1CCC2=O (stereo partly specified),-1,10,1,26,-3,0
CN(C)C(=O)Oc1ccnc2cc(Cl)ccc12,5.5*,5,-4,1,-2,-1
N#CC1c2ccccc2-n2nncc2CN1C(=O)c1ccc([N+](=O)[O-])o1 (stereo unspecified),.,.,.,.,-2,-2
Cc1cc(C(=O)Nc2ccc3c(c2)OCCO3)nn1C(C)(C)C,5.7*,-2,1,-103,1,1
CCC(=Nc1ccc(OC)cc1OC)c1c(O)n(C)c(=O)n(C)c1=O,0,-6,0,19,-3,-2
O=[N+]([O-])c1cc(S(=O)(=O)c2ccc(O)c([N+](=O)[O-])c2)ccc1O,-1,0,2,-7,-3,0
Cc1ccccc1CCC[C@H](CC1CCCCC1)CN(C)C(=O)Oc1ccccc1,.,.,.,.,-4,-1
O=C(CNC(=O)OCc1ccccc1)NC(Cc1ccccc1)P(=O)(Oc1ccccc1)Oc1ccccc1 (stereo unspecified),.,.,.,.,-2,-1
COc1cc(C(=O)N2C[C@H]3C[C@@H](C2)c2cccc(=O)n2C3)cc(OC)c1OC,4.9*,19,0,17,0,0
O=c1[nH]c(=S)n(Cc2ccc(F)cc2)c(O)c1C=NCC1CCCO1 (stereo unspecified),6.2*,2,0,1,-2,-1
COc1c(C)cc(C(=O)C2CCCN(C3CCOCC3)C2)cc1C (stereo unspecified),1,-15,0,39,0,3
CN(C)c1ccc([P+](=O)c2ccc(N(C)C)cc2)cc1,-1,10,-1,-28,-2,0
CCn1nc(-c2cccs2)nc2c(=O)n(C)c(=O)nc1-2,-6,.,.,106*,.,.
